Screening data: PubChem, several laboratories
This is a sample that favours compounds with a hit; in the whole collection about 2.5% have one here.
Bfl-1 A1 inh: inhibitors of the anti-apoptotic protein A1, read as caspase activation; MEF A1-2A-BIM cells, Caspase-Glo 3/7 luminescence, 3 h; percent of clofoctol response, vehicle zero; caspase activation, % (test concentration not listed); hit rate 0.066% among 330,000; AID 2462;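 active = over half of replicate activation scores above 10%, or exactly half above 10 with the replicate mean above 10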
NTR1 agonist: agonists of human neurotensin receptor NTR1; P30989; NTR1-U2OS beta-arrestin-GFP spot imaging, agonist mode; activation, % at 20 µM; hit rate 0.17% among 330,000;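 active = activation at or above 40% of the spot to cytoplasm intensity ratio, with at least 20 cells analyzed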;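 also: 0% = DMSO without peptide and 100% = 100 nM NTR1 peptide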
HGIII-sPLA2 inh: Blocks human group III sPLA2 activity; hit rate 0.56% among 370,000; inhibition, % at 12.2 µM; QFRET BODIPY PC-A2 liposome hydrolysis, fluorescence;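 active = inhibition above mean plus 3 SD of compounds lying within the high and low control bounds, cut at about 19% in these data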;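 also: 0% = median of test compound wells and 100% = no enzyme DMSO wells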
MC4R ag barr: human MC4R agonism via beta-arrestin. P32245. U2OS MC4R beta-arrestin complementation, luminescence; percent of melanotan II response, DMSO zero. activation, % at 8.9 µM. hit rate 0.98% among 360,000. AID 540308;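 active = activation above a per-plate cutoff, the mean activation of sample wells on that plate plus 3 SD, cut at about 8% in these data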
Target sequence (P32245 whole entry, looked up): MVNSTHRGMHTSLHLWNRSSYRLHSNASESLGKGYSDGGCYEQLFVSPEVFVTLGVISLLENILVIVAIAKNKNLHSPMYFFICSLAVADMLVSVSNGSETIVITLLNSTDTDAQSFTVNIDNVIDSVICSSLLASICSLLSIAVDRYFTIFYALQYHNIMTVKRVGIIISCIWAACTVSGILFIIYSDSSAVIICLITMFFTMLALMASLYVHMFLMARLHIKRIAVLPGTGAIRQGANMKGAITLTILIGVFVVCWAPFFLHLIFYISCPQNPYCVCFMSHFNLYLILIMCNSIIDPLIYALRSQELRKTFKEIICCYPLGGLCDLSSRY
Granule exo inh: lytic granule exocytosis inhibition; TALL-104 LAMP-1 surface exposure, flow cytometry; cells stimulated with thapsigargin and PMA; inhibition, % at 10 µM; hit rate 0.66% among 360,000; AID 651702;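 active = inhibition above about 55%, limit read from the data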
MC4R antagonist: human MC4R antagonism in cAMP assay; inhibition, % at 6.5 µM; hit rate 0.48% among 360,000; AID 540295; P32245; MC4R-expressing cells, MTII-stimulated cAMP, LANCE TR-FRET;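 active = inhibition above its plate's cutoff, the mean of tested wells on that plate plus 3 SD, cut at about 29% in these data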;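 also: 0% = Melanotan II alone and 100% = Melanotan II plus saturating MCL0020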
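Assay system: U2OS cells stably expressing human melanocortin 4 receptor (MC4R) / Dosing: 6.5 µM / Timing: compound 30 min, challenge 1 h, detection 1 h / Measured by: Eu-cAMP/anti-cAMP TR-FRET, emission 671 nm / Replicates: singlicate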
Active calls of the source: *; / = no result shown.

SMILES	Bfl-1 A1 inh	NTR1 agonist	HGIII-sPLA2 inh	MC4R ag barr	Granule exo inh	MC4R antagonist
O=C(NCCc1ccccc1F)c1cc2ccccn2n1	/	/	-3.8	/	/	/
CCOC(=O)C1=NOC(C(=O)Nc2nccs2)(C(=O)C2CC2)C1 (stereo not given)	/	/	1.0	/	/	/
S=C(NCc1ccccc1)C(=S)NCc1ccccc1	/	/	11.7	-1.9	97.4*	9.4
COc1ccc(-c2nnc(SCC(=O)Nc3ccc(Cl)cc3)n2C)cc1	0.0	-0.6	2.9	1.2	-2.4	2.2
Cc1cc(C)cc(OCC(=O)Nc2nc(-c3cccnc3)cs2)c1	-0.4	2.4	4.6	9.2*	-3.0	6.6
Cc1ccc(Oc2nc3ccccn3c(=O)c2/C=C(\C#N)C(=O)NC2CCS(=O)(=O)C2)cc1 (stereo not given)	0.5	2.0	-3.3	-2.0	73.9*	3.7
COCCN1C(=O)/C(=C/c2ccc(OCc3ccc(C(=O)O)cc3)c(OC)c2)SC1=Nc1ccccc1	-0.3	2.4	-7.0	0.3	79.3*	17.8
O=C1NC(=O)c2cc(Br)cc3cccc1c23	0.5	0.2	9.4	8.9*	0.6	-10.0
CCCOc1ccc(C(=O)NNC(=S)NC(=O)c2cccs2)cc1	1.3	7.5	31.5*	-8.2	0.2	4.4
COc1ccc(OC)c(-c2csc(NC(=O)c3ccc(OCC4CCCO4)cc3)n2)c1 (stereo not given)	0.3	4.6	-11.8	-1.1	-3.2	9.8
O=C(Cn1cc(/C=C\[N+](=O)[O-])c2ccccc21)Nc1ccccc1	-0.2	47.2*	-15.3	-3.2	-0.5	-8.7
COc1ccc(CNC(=O)c2cc3c(C)nc4ccccc4c3o2)c(OC)c1	-1.2	2.1	/	8.6*	2.3	5.5
COC(=O)C1(C)CCc2cc(OC)ccc2C1=O (stereo not given)	0.0	0.6	12.3	-2.9	11.4	-5.1
Cc1ccccc1OCC(O)CN1CCN(CC(O)COc2ccccc2C)CC1 (stereo not given)	-0.6	-0.6	-9.6	-1.2	-1.3	9.5
O=C(O)C(=Cc1cccc([N+](=O)[O-])c1)c1ccccc1	/	/	5.3	-0.8	-8.1	-2.7
CC1CC1C(=O)OCC(=O)NCc1ccccc1 (stereo not given)	-0.3	0.3	6.9	-0.5	15.5	5.7
CCOC(=O)CS(=O)(=O)c1ccccc1	-0.5	-5.4	8.5	-1.3	-1.1	-2.3
O=C(O)CCS(=O)(=O)c1nc(-c2cccs2)cc(C(F)(F)F)n1	-0.7	3.8	-2.3	-0.7	8.9	4.7
CCn1c(SCC(=O)NCc2ccco2)nnc1-c1ccncc1	0.6	1.1	/	/	/	/
O=C1c2ccccc2C(=O)c2c([N+](=O)[O-])ccc(O)c21	-2.4	25.6	6.3	0.0	59.4*	-0.8
Cc1ccc(-c2nnn(CC(=O)Nc3ccc(S(=O)(=O)N4CCC(C)CC4)cc3)n2)cc1	1.9	5.7	-16.2	12.6*	1.6	-3.7
COc1ccc(CNS(=O)(=O)/C=C/c2ccc(F)cc2CNC(=O)OC(C)(C)C)cc1	/	/	-1.5	/	/	/
Cc1csc2c(=O)sc(NC(=O)c3cccs3)nc12	-0.4	1.4	-2.0	8.5*	-1.0	-17.2
COc1ccc(NC(=O)NCCCCc2ccccc2)cc1	-1.7	-0.5	-2.7	-0.4	-0.2	11.4
COc1cc(C=C2C(=O)C=CC2=O)ccc1O	/	/	1.6	/	82.6*	/
SMILES	Bfl-1 A1 inh	NTR1 agonist	HGIII-sPLA2 inh	MC4R ag barr	Granule exo inh	MC4R antagonist
CCCC[C@H](C(=O)N(CC)c1ccccc1)[C@@H](O)c1ccc(C(C)=O)cc1	/	/	6.1	/	/	/
COc1cc(/C=N/NC(N)=S)cc(Br)c1OCc1ccccc1F	2.5	39.0	5.1	10.5*	2.3	12.6
COc1ccc(Oc2c(Cl)cnn(-c3cc(C)cc(C)c3)c2=O)cc1	/	/	-3.3	/	/	/
Cc1cc(S(=O)(=O)Nc2c(NC3CCCCC3)c3ccccc3oc2=O)ccc1F	1.2	4.6	-7.0	8.4*	-14.3	5.6
CCCN1C(=O)/C(=C/c2c(N3CCNC(=O)C3CC(=O)OCC)nc3c(C)cccn3c2=O)SC1=S (stereo not given)	-0.2	0.2	/	-0.1	10.1	28.9*
Cc1ccc(N(C(=O)C(F)(F)F)C(C(=O)NC2CCCCC2)c2cccs2)cc1 (stereo not given)	0.2	2.5	-2.1	14.8*	-0.2	11.2
O=C(CSc1ccccc1)Nc1ccc(-c2nc3ccccc3[nH]2)cc1	-0.3	0.5	-14.9	10.6*	-0.9	12.6
COCCN1Cc2cc(C(=O)OC)c3c(c2C1=O)c1ccccc1n3S(=O)(=O)c1ccc(C)cc1	/	/	-4.2	/	/	/
CCOc1cc(/C=C(\C#N)C(=O)Nc2cccc(C(=O)O)c2)ccc1OCc1ccccc1Cl	0.3	4.5	0.2	-1.4	80.9*	8.8
CCn1c2ccccc2c2cc(NC(=O)CSc3nnnn3-c3ccccc3)ccc21	-0.2	-1.4	-14.0	8.7*	-1.5	7.2
NC1=[N+](Cc2ccccc2)C(Cc2ccccc2)C2C(=C3CCCCC3n3c(=O)n(-c4ccccc4)c(=O)n32)N1 (stereo not given)	/	/	-0.4	/	/	/
COc1ccc(NC(=O)C2C(c3ccccc3)C2(Cl)Cl)cc1 (stereo not given)	-0.7	3.8	-0.2	-2.1	7.9	5.4
Cc1ccc(Cl)cc1NC(=O)N(C)CCOC(=O)Nc1cccc(Cl)c1	/	/	-16.4	/	/	/
C=CCn1c(SCC(=O)c2ccc(F)cc2)nnc1-c1ccc(F)cc1	/	/	-30.0	/	/	/
Oc1[nH]c2ccccc2c1N=Nc1nc(Nc2ccccc2)nc(N2CCOCC2)n1	0.3	16.4	-4.3	1.4	2.7	28.5*
C=CCn1c(C)nnc1SCC(=O)N1c2ccccc2NC(=O)C1(C)C	/	/	2.9	-1.4	-4.8	-2.0
